# HSP90 inh = blocks HSP90-mediated luciferase refolding in reticulocyte lysate. Rabbit reticulocyte lysate, luciferase refolding luminescence, 3 h. inhibition, % at 5.6 µM. 290,000 tested, 0.91% active. AID 1789;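 active = inhibition above the screen-wide mean plus 3 SD, computed separately per campaign, cut at about 16% in these data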;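 also: 0% = DMSO wells and 100% = 60 µM geldanamycin wells; inhibitors lower the luminescence because luciferase stays unfolded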
# STAT3 activator = activators of IL-6 induced STAT3 signaling; U3A cells, IL-6 STAT3-luciferase reporter, luminescence; 100% = signal with IL-6 EC80 alone; activation (% of control), % at 5.6 µM; 190,000 tested, 0.91% active; AID 871;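 active = activation above the screen-wide mean of compound activation plus 3 SD, cut at about 130% in these data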;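 also: 0% = background luminescence of wells with medium and substrate only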
#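 Detection: reporter luminescence signal / Assay system: STAT1-lacking human U3A cells, STAT3 luciferase reporter / Incubation: compound pre-incubation 1 h before IL-6, then 6 h stimulation at 37 °C / Control set: IL-6-only high control / Read-out: % activation relative to IL-6 control / Probe or stimulus: Interleukin-6, 33 ng/mL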
# STAT3 inh = inhibitors of IL-6 induced STAT3 signaling. U3A cells, IL-6 STAT3-luciferase reporter, luminescence; host cell line lacks STAT1. inhibition, % at 5.5 µM. 190,000 tested, 0.89% active;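 active = inhibition above the mean inhibition across all screened compounds plus 3 SD, cut at about 44% in these data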;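 also: 0% = DMSO only wells and 100% = 100 µM nifuroxazide control wells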
# C8 TRAIL sens = caspase-8 TRAIL sensitization; NB7+C8 cells + TRAIL, ATPlite viability luminescence; inhibition (viability loss, TRAIL sensitization), % at 10 µM; 360,000 tested, 1% active; AID 624354;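 active = compounds causing at least 50% loss of cell viability in the single-dose screen, relative to plate controls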
# PPC-1+TRAIL kill = kills PPC-1 cancer cells in the presence of TRAIL | PPC-1 cells + TRAIL, ATPLite viability luminescence | 220,000 tested, 0.41% active | cell killing (% activity), % at 4 µM or 5 µM;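 active = cell killing above 50% in the first pass at 4 µM, then a duplicate retest at 5 µM averaging 50% or more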;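 also: plate controls were cells with TRAIL plus DMSO for no effect and medium-only wells lacking cells for full effect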
# STAT1 blocker = reduces IFN-gamma driven STAT1 reporter signal. NIH 3T3 STAT1-luciferase reporter, luminescence. inhibition, % at 5.5 µM. 200,000 tested, 0.35% active. AID 920;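 active = inhibition above a set limit, the mean inhibition across all tested compounds plus 3 SD, cut at about 34% in these data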;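 also: 0% = IFN-gamma with DMSO and 100% = IFN-gamma with 300 µM nifuroxazide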
# * marks the source's active call; other numbers are inactive results; / = not tested or not shown; ! = not active in a repeat. An excerpt weighted towards active compounds, which were near 2.3% of everything screened.
SMILES,HSP90 inh,STAT3 activator,STAT3 inh,C8 TRAIL sens,PPC-1+TRAIL kill,STAT1 blocker
c1ccc(-c2nc(-c3cccnc3)n[nH]2)cc1,2,90,14,/,5,-23
Cc1nn(-c2ccc(Cl)cc2)c2sc(C(=O)N3CCN(C(=O)c4ccco4)CC3)cc12,/,/,/,/,12,/
Cc1ccc2c(c1)C(c1ccccc1)N(C(=O)c1ccc(Br)o1)CC(=O)N2 (stereo not given),1,135*,-38,0,-6,8
C/C(=N/N=C/c1ccc(N(C)C)cc1)c1ccccc1,0,100,0,56*,18,-37
O=c1c2ccccc2oc2ccc(NCCCn3ccnc3)cc12,7,/,/,50*,/,/
CN(C)c1nc(Nc2ccc(Cl)cc2)nc(OCC#N)n1,-1,136*,-37,6,7,14
CCc1nc(OCc2ccco2)c2sc3nc4c(cc3c2n1)COC(C)(C)C4,16*,85,21,0,16,1
N#CC1(c2ccccc2)CCC(NCCc2ccccc2)CC1 (stereo not given),3,/,/,-1,/,/
COc1ccccc1-c1cc(N)n[nH]1,1,104,1,2,-10,-8
CCOc1cccc(/C=N/NC(=O)c2ccc3c(c2)OCCO3)c1O,-3,/,/,34,/,/
Oc1cccc2ccc(Nc3ccccn3)nc12,-1,76,34,83*,-4,-5
O=C(c1nc2ccc(Cl)cn2c1CNCC[C@@H]1C[C@@H]2C=C[C@H]1C2)N1CCCCCCC1,3,114,-8,3,-1,-2
CCN1CCN(Cc2ccc(NC(=O)c3cc(NC(=O)c4cncc(-c5ccc(C#N)cc5)c4)cc(OC)c3)cc2C(F)(F)F)CC1,/,/,/,94*!,0,/
COc1cccc(C2c3[nH]c4ccccc4c3CCN2Cc2cccn2-c2ncccn2)c1 (stereo not given),-4,133*,-31,2,20,-1
O=C(COC(=O)CNC(=O)c1ccccc1)Nc1ccc(S(=O)(=O)N2CCCC2)cc1,5,93,11,-10,2,2
CCOC(=O)[C@H]1[C@H]2COc3ccccc3[C@@H]2N2C(=O)c3ccccc3NC(=O)[C@@]12C,/,/,/,-16,/,/
O=C(CS(=O)(=O)c1ccccc1)Nc1nc2ccccc2s1,5,133*,-31,11,28,-8
Cc1ccc(C2=NN(C(=O)CCl)C(c3cccs3)C2)o1 (stereo not given),0,95,0,95*,-7,11
CC(C)OC(=O)c1cc2c(=O)[nH]c(C(Cl)(Cl)Cl)nc2o1,0,105,3,-4,8,-1
CCC(CN(C)C)Oc1cc(NCc2ccccc2)c2ncn(C(C)C)c2c1 (stereo not given),/,/,/,58*,/,/
COc1cccc(NC(=S)N(CCc2ccc(OC)c(OC)c2)Cc2ccccn2)c1,4,96,11,4,9,2
COc1cccc(/C=C/C(=O)NNC(=O)c2ccco2)c1OC,/,/,/,63*,/,/
Cn1c(O)c(N=NC(=O)c2cc(-c3cccs3)nc3ccccc23)c2ccccc21,9,100,1,48,24,0
Nc1ccccc1C#CC(=O)c1ccccc1,-1,/,/,64*,/,/
O=C1C(=Cc2ccc(Cl)cc2)CCc2ccccc21,/,/,/,81*,/,/
SMILES,HSP90 inh,STAT3 activator,STAT3 inh,C8 TRAIL sens,PPC-1+TRAIL kill,STAT1 blocker
CC1CN(c2ncnc3c2cnn3-c2ccc(Cl)cc2)CC(C)O1 (stereo not given),16*,92,18,12,35,-52
Cc1nc(Cc2nnc(SCC(=O)N(C)c3ccccc3)o2)cs1,/,/,/,-5,/,/
CC(=O)Nc1cccc(NC(=O)Nc2cccc3ccccc23)c1,1,/,/,-6,/,/
Cc1ccnc(NC(=O)c2cc3ccccc3o2)c1,/,/,/,86*,/,/
Cc1cc(/C=C2/C(=O)NN(c3ccccc3)C2=O)c(C)n1-c1ccc(O)cc1,-2,77,28,88*,79*,-21
CCc1ccc(NC(=O)c2onc(C)c2Cl)cc1,6,141*,-46,38,18,-47
CCc1ccc(-n2c(CSc3nnnn3-c3ccccc3)nc3ccccc3c2=O)cc1,-4,102,-2,-9,-8,0
CCN(CC)CCn1c2c(c(SCC(=O)Nc3nc4ccc(C)cc4s3)nc1=O)CCC2,/,/,/,66*,/,/
O=C(N/N=C/c1ccc2c(c1)OCO2)c1ccc2c(c1)OCO2,1,/,/,40,/,/
N#C/C(=C\c1ccc(-c2ccccc2)cc1)c1nc(-c2ccco2)cs1,1,105,-6,5,5,-4
Cc1ccc(NC(=O)c2nc(S(=O)(=O)Cc3ccccc3C)ncc2Cl)cc1C,3,/,/,58*,/,/
O=C(Nc1ccc2oc(=O)ccc2c1)c1cc2ccccc2o1,-2,94,10,34,22,-65
COCc1cc(C)nc(SCc2nc3ccccc3c(=O)[nH]2)c1C#N,1,93,14,3,-5,-12
O=C(NCCC1=CCCCC1)c1ccc(F)cc1,38*,73,32,15,24,-76
c1ccc(-c2noc(-c3cccnc3)n2)nc1,2,85,20,19,10,-30
Cc1ccccc1/C=C/c1nc2ccccc2c(=O)[nH]1,-1,/,/,54*,25,/
COc1ccccc1/C=C/C1(C(=O)NC2CCCC2)CC(=O)N1c1ccc(F)cc1 (stereo not given),6,100,3,92*,7,11
N=c1n(CCCOc2ccc(Br)cc2)c2ccccc2n1CC(N)=O,4,/,/,20,-3,/
COc1ccccc1N(CC(=O)NC1CCCC1)C(=O)CCC(=O)Nc1cc(C)on1,-4,105,-1,4,3,6
O=C(CN1C(=O)S/C(=C/c2ccc(N3CCOCC3)cc2)C1=O)N1CCOCC1,2,108,-7,61*,49,-15
O=C(/C=C/c1ccc2c(c1)OCO2)c1cccnc1,1,/,/,3,/,/
COCCNC(=O)C(=O)NCCN1CCOCC1,-1,98,6,-7,23,-4
Cc1c(C)c(C)c(S(=O)(=O)N2CCNCC2)c(C)c1C,-3,98,4,1,21,-5
CCc1ccc(NC(=O)c2nc(S(=O)(=O)Cc3ccccc3)ncc2Cl)cc1,0,/,/,96*,/,/
Fc1ccc(Nc2ccc3ccccc3n2)c(F)c1,34*,41,72*,40,28,44*
COc1ccccc1NC(CC(=O)c1ccccc1)C(=O)OCC(=O)c1ccc(Br)cc1 (stereo not given),-1,70,35,63*,14,-56
Cc1ccc(S(=O)(=O)N2CCCC2)cc1[N+](=O)[O-],3,105,-9,-6,24,11
CCN(CC)c1ccc(N=Cc2ccc([N+](=O)[O-])o2)cc1,16,96,6,3,53*,3
O=C(NOCc1ccccc1)c1ccc(Cl)cc1,/,/,/,51*,/,/
O=C1C=C(N2CCN(c3ccccn3)CC2)C(=O)c2c(O)ccc(O)c21,/,/,/,50*,/,/

# Screens as filed in PubChem BioAssay.
